The record followed here is ChEMBL document CHEMBL1765004 (2011).

One assay has as its system LOX IMVI. Put plainly: Anticancer activity against human LOXIMVI cells. The class given is functional. Put shortly:
(§1)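 NCI-DTP 60 cell line screen; GI50 values supplied by NCI-DTP. HCT-116 GI50 for some entries determined instead by a separate group (Henry Ford Hospital). Compounds failing initial single-dose testing at 10 μM (<25% growth inhibition) were not taken to five-dose testing.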

For another assay, the system named is PC-3. Put plainly: Growth inhibition against human PC3 cells assessed as disruption of actin cytoskeleton. The assay is classed as functional.
Assay [1] concerns HCT-116. Put plainly: Antimicrofilament activity in human HCT116 cells assessed as loss of microfilament at 0.01 uM by rhodamine-phalloidin staining. The class given is functional, cell-based.
The next assay relates to MDA-MB-231. Put plainly: Anticancer activity against human MDA-MB-231 cells. The assay is classed as functional. Put shortly:
as §1

The subject of assay [2] is HCT-116. Put plainly: Antimicrofilament activity in human HCT116 cells assessed as loss of microfilament at 0.05 uM by rhodamine-phalloidin staining. The assay is classed as functional, cell-based.
The nature of assay [3]: Growth inhibition against human TSU-Pr1 cells assessed as disruption of actin cytoskeleton. The class given is functional.
Assay [4] deals with HCT-116. Put plainly: Antimicrofilament activity in human HCT116 cells assessed as total loss of microfilament network at 1 uM by rhodamine-phalloidin staining. The class given is functional, cell-based.
Another assay relates to LNCaP. Put plainly: Growth inhibition against human LNCAP cells assessed as disruption of actin cytoskeleton. The assay is classed as functional.
The test system of a further assay is NCI-H522. Put plainly: Anticancer activity against human NCI-H522 cells. The class given is functional. Put shortly:
as §1

A further assay deals with DU-145. Put plainly: Anticancer activity against human DU145 cells. The class given is functional. Put shortly:
as §1

Assay [5] relates to HCT-116. Put plainly: Antimicrofilament activity in human HCT116 cells assessed as loss of microfilament at 0.1 uM by rhodamine-phalloidin staining. The class given is functional, cell-based.
In the next assay the test system is A498. Put plainly: Anticancer activity against human A498 cells. The class given is functional. Put shortly:
as §1

For assay [6], the system named is HCT-116. Put plainly: Antimicrofilament activity in human HCT116 cells assessed as total loss of microfilament network at 5 uM by rhodamine-phalloidin staining. The class given is functional, cell-based.
A further assay deals with U-251. Put plainly: Anticancer activity against human U251 cells. The class given is functional. Put shortly: as §1
In assay [7] the test system is HCT-116. Put plainly: Anticancer activity against human HCT116 cells. The class given is functional. Put shortly: as §1
The subject of assay [8] is HCT-116. Put plainly: Antimicrofilament activity in human HCT116 cells assessed as total loss of microfilament network at 0.5 uM by rhodamine-phalloidin staining. The assay is classed as functional, cell-based.
The subject of assay [9] is HCT-116. Put plainly: Cytotoxicity against human HCT116 cells assessed as time required to kill 90% of tumor cells at 0.004 uM by clonogenic assay. The class given is functional. Put shortly: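 Clonogenic assay: HCT-116 seeded at 200–20 000 cells per 60 mm dish in RPMI + 10% FBS. Drug was given at 1 mg/mL and 10-fold dilutions for 2 h or 24 h, then replaced with drug-free medium, or given continuously. After 7 days colonies were stained with methylene blue and those of ≥50 cells counted, normalized to untreated control. Repeats spanned 100–0.1% survival; endpoint was 90% kill.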

The next assay deals with IGROV-1. Put plainly: Anticancer activity against human IGROV1 cells. The assay is classed as functional. Put shortly: as §1
In assay [10] the test system is HCT-116. Put plainly: Antimicrofilament activity in human HCT116 cells assessed as complete loss of microfilament network at 0.5 uM to 5 uM by rhodamine-phalloidin staining.

Each structure is given as a SMILES string. The source made the active and inactive calls. The calls are words filed in the database; no cut-off is given here.

On to `C/C1=C\[C@H](C)C[C@H](C)OC(=O)C[C@H](c2ccc(O)cc2)NC(=O)[C@@H](Cc2c(Br)[nH]c3ccccc23)N(C)C(=O)[C@H](C)NC(=O)[C@@H](C)C1` [JASPAMIDE], for which the GI50 amounted to 10 nM in the assay with LOX IMVI; 65 µM in the assay with PC-3; 10 nM in the assay with MDA-MB-231; 170 µM in assay [3]; 41 µM in the assay with LNCaP; 30 nM in the assay with NCI-H522. Besides, the concentration for 50% growth inhibition (GI50) turned out to be 30 nM in the assay with DU-145; 30 nM in the assay with A498; 70 nM in the assay with U-251; 40 nM in the assay on HCT-116 [7]; 20 nM in the assay on IGROV-1. The result in the assay on HCT-116 [1], in the assay on HCT-116 [2] and in the assay on HCT-116 [5] was inactive. Also, the result in the assay with HCT-116 [4], with HCT-116 [6], in the assay with HCT-116 [8] and in the assay on HCT-116 [10] was Active. Moreover, the Time in the assay with HCT-116 [9] was 7 days.

Usually GI50 stands for the concentration at which growth is held to half of that of the control.
